Assay outcomes (PubChem BioAssay)
INS-1E GSIS act: GLuc luminescence reporter in INS-1E cells, primary screen for activators of glucose-dependent secretion of insulin. AID 743287. activation, % at 16.6 µM. actives 0.61% (n = 370,000). INS-1E GLuc reporter insulin secretion, 2-3 h;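 active = lowest replicate activation of at least 40%, so every replicate reaches that level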;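 also: 0% = median of neutral control wells and 100% = median of IBMX positive control wells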
EWS-Fli block: EWS/Fli transcriptional activity inhibition. A673 NR0B1-luciferase reporter, viability-normalised. inhibition, % at 12.6 µM. actives 0.67% (n = 350,000). AID 651661;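 active = mean inhibition of at least 50% after viability correction, with every replicate also passing that limit; inconclusive = mean reaches 50% but only one of two replicates passes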;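 also: firefly luciferase signal divided by Alamar Blue viability fluorescence both relative to DMSO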
Xi reactivation: activators of X-chromosome reactivation in mouse fibroblasts; XiGFP mouse fibroblasts, % GFP-positive cells imaging, 3 d; cells co-treated with 5-aza-dC sensitizer; scaled so ellipticine positive control = 100%; activation, % at 7.58 µM; actives 0.055% (n = 360,000); AID 743238;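 active = mean normalized replicate activation at least 10% and every replicate at or above 10%; inconclusive = only one of the two criteria met; inactive = mean below 10% and not all replicates reach 10%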;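 also: 0% = median of on-plate neutral control wells and 100% = ellipticine 6 µM median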
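Material: XiGFP fibroblasts, SV40-immortalized; Buffer or medium: DMEM containing 5-aza-dC; Compound dosing: single point; Times: 3 days compound exposure.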
PGC1a acetyl inh: lowers PGC1a acetylation signal in U2OS cells. inhibition, % at 15.6 µM. AlphaScreen anti-acetyl-lysine; with virally co-expressed GCN5 acetyltransferase. actives 0.17% (n = 350,000);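 active = every replicate shows inhibition of at least 40%; inconclusive = mean inhibition at least 40% but some replicate below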;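 also: 0% = neutral control wells and 100% = positive control wells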
MLL AF4-AF9 inh: blocks AF4 peptide binding to human AF9; P42568; AlphaScreen, biotin-AF4 peptide binding to FLAG-AF9; inhibition, % at 10 µM; actives 0.47% (n = 350,000);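 active = every replicate reaching a set inhibition limit, whatever the replicate mean, cut at about 25% in these data; inconclusive = mean inhibition reaches that limit but some replicates miss it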;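 also: 0% = plate neutral control median and 100% = total signal loss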
Target sequence (P42568 whole entry, looked up): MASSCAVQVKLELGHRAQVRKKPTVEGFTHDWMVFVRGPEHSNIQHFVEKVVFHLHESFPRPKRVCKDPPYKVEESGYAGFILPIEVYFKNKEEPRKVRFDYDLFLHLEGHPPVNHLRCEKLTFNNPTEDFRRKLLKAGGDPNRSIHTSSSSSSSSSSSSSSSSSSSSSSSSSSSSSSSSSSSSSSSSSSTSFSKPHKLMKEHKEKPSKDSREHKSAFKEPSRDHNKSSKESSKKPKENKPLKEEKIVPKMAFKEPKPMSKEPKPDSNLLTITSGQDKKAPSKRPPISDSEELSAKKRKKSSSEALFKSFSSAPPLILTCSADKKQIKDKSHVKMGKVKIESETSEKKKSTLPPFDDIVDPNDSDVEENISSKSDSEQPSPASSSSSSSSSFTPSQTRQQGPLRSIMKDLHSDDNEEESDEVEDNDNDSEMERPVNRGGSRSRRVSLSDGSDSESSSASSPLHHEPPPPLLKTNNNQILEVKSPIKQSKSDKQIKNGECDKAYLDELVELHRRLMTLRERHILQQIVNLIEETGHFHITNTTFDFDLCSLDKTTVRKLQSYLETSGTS
PAX8 reporter: inhibitors of PAX8 transcriptional activity in RMG-I cells; RMG-I TPO-luciferase reporter, SteadyGlo, 24 h; inhibition, % at 12.6 µM; actives 1.2% (n = 360,000);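 active = mean replicate inhibition at least 60% with every replicate also reaching 60%; inconclusive = only one of the two criteria is met; inactive = mean below 60% and not all replicates reaching 60%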;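 also: luciferase light reporting Pax8 driven TPO promoter activity; plate controls were median of neutral control wells for no effect and mitoxantrone controls for full effect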
Active calls of the source: *; ! = not active in a repeat. A selection: hits, their analogues and other compounds. The true share with any hit is near 2.1%.

Screening Cn1c(SCC(=O)c2ccccc2)nnc1-c1ccccn1 returned INS-1E GSIS act 9, EWS-Fli block -98, Xi reactivation 0, PGC1a acetyl inh -3, MLL AF4-AF9 inh 0 and PAX8 reporter 90*.
O=C/C=C/c1ccc2c(c1)OCO2 was read as EWS-Fli block -10, MLL AF4-AF9 inh -3 and PAX8 reporter 4.
`CC(=O)NCCc1nc2ccccc2n1CCOc1cccc(C)c1` gave INS-1E GSIS act 59*, EWS-Fli block 10, Xi reactivation 0, PGC1a acetyl inh -24, MLL AF4-AF9 inh 6 and PAX8 reporter -3.
Cc1nn(CCO)c2nc(-c3cccs3)cc(C(F)(F)F)c12 was read as INS-1E GSIS act 11, EWS-Fli block 7, Xi reactivation 0, MLL AF4-AF9 inh 10 and PAX8 reporter 161*.
`Cc1ccc(-c2ccc3c(c2)O[C@@H](CN(C)Cc2ccncc2)[C@H](C)CN([C@H](C)CO)S3(=O)=O)cc1` gave INS-1E GSIS act -29, EWS-Fli block 74*, Xi reactivation 0, PGC1a acetyl inh 9 and MLL AF4-AF9 inh 0.
Screening O=C(C[C@@H]1C=C[C@@H](NC(=O)Nc2ccc3c(c2)OCO3)[C@H](CO)O1)NCc1ccccc1 returned INS-1E GSIS act -1, EWS-Fli block 2, Xi reactivation 0, PGC1a acetyl inh 5, MLL AF4-AF9 inh 0 and PAX8 reporter -13.
Screening C[C@H]1CCCCO[C@H](CN(C)C(=O)c2ccccc2)[C@@H](C)CN([C@@H](C)CO)C(=O)c2cc(NC(=O)Nc3ccc(C(F)(F)F)cc3)ccc2O1 returned INS-1E GSIS act -2, EWS-Fli block 9, Xi reactivation 0, PGC1a acetyl inh 5, MLL AF4-AF9 inh 0 and PAX8 reporter 86*.
Screening Cc1ccccc1Nc1c(-c2ccccn2)nc2c(C)cccn12 returned INS-1E GSIS act 11, EWS-Fli block 19, Xi reactivation 0, PGC1a acetyl inh -11, MLL AF4-AF9 inh 34* and PAX8 reporter 0.
`O=C(OCc1c(-c2ccccc2)ncc2ccccc12)c1cccs1` gave INS-1E GSIS act 55*, EWS-Fli block -4, Xi reactivation 0, MLL AF4-AF9 inh -19 and PAX8 reporter -19.
Screening COc1ccc2c3c(n(C)c2c1)[C@H](CO)N(C(=O)CN(C)C)CC31CCN(Cc2cccnc2)CC1 returned INS-1E GSIS act 24, EWS-Fli block -7, Xi reactivation 0, PGC1a acetyl inh 5 and MLL AF4-AF9 inh 2.
Screening C[C@H]1CN([C@@H](C)CO)C(=O)c2cccc(NS(=O)(=O)c3cn(C)cn3)c2O[C@H]1CN(C)S(=O)(=O)c1cccs1 returned INS-1E GSIS act 25, EWS-Fli block -10, Xi reactivation -1, PGC1a acetyl inh 1, MLL AF4-AF9 inh -4 and PAX8 reporter -23.
For CO[C@@H]1CN(C)C(=O)c2ccc(NC(=O)C3CC3)cc2OC[C@H](C)N(C(=O)Cc2ccccn2)C[C@H]1C the results were INS-1E GSIS act 2, EWS-Fli block -5, Xi reactivation 0, PGC1a acetyl inh 5, MLL AF4-AF9 inh -1 and PAX8 reporter -21.
For O=C(C[C@@H]1CC[C@H](NC(=O)NC2CCCCC2)[C@@H](CO)O1)NCc1ccc(Cl)cc1 the results were INS-1E GSIS act -1, EWS-Fli block -9, Xi reactivation 0, PGC1a acetyl inh -1, MLL AF4-AF9 inh -1 and PAX8 reporter 9.
For C[C@H](CO)N1C[C@H](C)[C@@H](CN(C)Cc2ccc(Oc3ccccc3)cc2)Oc2ccc(NC(=O)Cc3cn(C)c4ccccc34)cc2CC1=O the results were INS-1E GSIS act 2, EWS-Fli block 14, Xi reactivation -1, PGC1a acetyl inh -20 and PAX8 reporter 65*.
For COc1ccc(C(=O)Nc2ccc3ccccc3n2)c(OC)c1OC the results were INS-1E GSIS act 10, EWS-Fli block 55*, Xi reactivation 0, PGC1a acetyl inh 9, MLL AF4-AF9 inh -3 and PAX8 reporter 12.
Screening Cc1csc(Nc2ccccc2)[n+]1C returned INS-1E GSIS act -6, EWS-Fli block -38, Xi reactivation 0, PGC1a acetyl inh 16, MLL AF4-AF9 inh 4 and PAX8 reporter -16.
For COc1ccc(NC(=O)Nc2ccc3c(c2)C(=O)N([C@H](C)CO)C[C@H](C)[C@H](CN(C)Cc2ccc(Cl)c(Cl)c2)OCCCC[C@@H](C)O3)cc1 the results were INS-1E GSIS act 2, EWS-Fli block -9, Xi reactivation 0, PGC1a acetyl inh -4, MLL AF4-AF9 inh -2 and PAX8 reporter 15.
`COc1ccccc1NC(=O)N[C@@H]1CC[C@@H](CCn2cc(-c3cccnc3)nn2)O[C@H]1CO` gave INS-1E GSIS act -13, EWS-Fli block 3, Xi reactivation 0, PGC1a acetyl inh -3, MLL AF4-AF9 inh -16 and PAX8 reporter -5.
`CCCN1[C@H](C(=O)N[C@@H](C)c2ccccc2)[C@@H](CO)[C@@H]2Cn3c(cccc3=O)[C@@H]21` gave INS-1E GSIS act 5, EWS-Fli block -1, Xi reactivation 0, PGC1a acetyl inh -2 and MLL AF4-AF9 inh -5.
`O=C(C[C@@H]1CC[C@@H]2[C@H](COC[C@H](O)CN2C(=O)Nc2ccc(Cl)c(Cl)c2)O1)NC1CCC1` gave INS-1E GSIS act -13, EWS-Fli block -7, Xi reactivation 0, PGC1a acetyl inh -1, MLL AF4-AF9 inh 0 and PAX8 reporter 3.
`COC(=O)C1=C(C)N(Cc2cccc(C(F)(F)F)c2)C(=NCc2ccc(OC)cc2)NC1c1ccccc1C(F)(F)F` (centres undefined) gave INS-1E GSIS act 40*, EWS-Fli block 25, Xi reactivation 0 and PAX8 reporter 11.
For CC(=O)Nc1ccc2c(c1)C(=O)N(C)C[C@H](C)[C@@H](CN(C)C(=O)NC(C)C)O2 the results were INS-1E GSIS act 2 and Xi reactivation 0.
Screening COc1ccc(NC(=O)Nc2ccc3c(c2)C(=O)N([C@H](C)CO)C[C@H](C)[C@@H](CN(C)Cc2ccc(Cl)c(Cl)c2)OCCCC[C@@H](C)O3)cc1 returned INS-1E GSIS act 6, EWS-Fli block 1, Xi reactivation 0, PGC1a acetyl inh -5, MLL AF4-AF9 inh -1 and PAX8 reporter 74*!.
Screening O=C(C[C@@H]1CC[C@H](NC(=O)C2CCOCC2)[C@H](CO)O1)NCC1CC1 returned INS-1E GSIS act 15, EWS-Fli block -6, Xi reactivation 0, PGC1a acetyl inh 8 and MLL AF4-AF9 inh -3.
`C[C@H]1CCCCO[C@H](CN(C)C(=O)Nc2ccc(F)cc2)[C@@H](C)CN([C@@H](C)CO)C(=O)c2cc(NC(=O)Nc3ccc4c(c3)OCO4)ccc2O1` gave INS-1E GSIS act 15, EWS-Fli block 16, Xi reactivation 0, PGC1a acetyl inh 9, MLL AF4-AF9 inh 32*! and PAX8 reporter 30.
COCC(=O)N(C)C[C@H]1Oc2ncc(C3=CCCC3)cc2C(=O)N([C@H](C)CO)C[C@H]1C was read as INS-1E GSIS act 12, EWS-Fli block -16, Xi reactivation 0, PGC1a acetyl inh 5, MLL AF4-AF9 inh -1 and PAX8 reporter -21.
`Cc1noc(C)c1S(=O)(=O)Nc1ccc2c(c1)C(=O)N([C@H](C)CO)C[C@@H](C)[C@@H](CN(C)CC1CCCCC1)OCCCC[C@H](C)O2` gave INS-1E GSIS act -3, EWS-Fli block -1, Xi reactivation -1, MLL AF4-AF9 inh 4 and PAX8 reporter -6.
`c1ccc2c3c([nH]c2c1)CCNC3` gave INS-1E GSIS act 15, EWS-Fli block 0, Xi reactivation 0, PGC1a acetyl inh -3, MLL AF4-AF9 inh 25* and PAX8 reporter 6.
Screening CCOC(=O)N1CCN(C2=C(NS(=O)(=O)c3ccc(C)cc3)C(=O)c3ccccc3C2=O)CC1 returned INS-1E GSIS act 11, EWS-Fli block 5, Xi reactivation 0, PGC1a acetyl inh -8, MLL AF4-AF9 inh 1 and PAX8 reporter 44.
